High-throughput results as filed in PubChem BioAssay.
PLC-gamma1 inh – PLC-gamma1 enzyme inhibitors, primary screen, biochemical, fluorescence, purified enzyme. fluorogenic substrate. inhibition, % at 12.2 µM. hit rate 0.84% among 370,000. 1-phosphatidylinositol 4,5-bisphosphate phosphodiesterase gamma-1 (Homo sapiens), P19174; in the data active means inhibition above about 9.5%
HGIII-sPLA2 inh – human group III sPLA2 inhibitors, primary screen, biochemical, QFRET, BODIPY PC-A2 liposome substrate | QFRET BODIPY PC-A2 liposome hydrolysis, fluorescence | Group 3 secretory phospholipase A2 (Homo sapiens), Q9NZ20 | hit rate 0.56% among 370,000 | inhibition, % at 12.2 µM | AID 743126, 2013;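 active means inhibition above mean plus 3 SD of compounds lying within the high and low control bounds, cut at about 19% in these data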
PLCb3 inh – human PLC-beta3 inhibitors, primary screen, biochemical, fluorescence; 1-phosphatidylinositol 4,5-bisphosphate phosphodiesterase beta-3 (Homo sapiens), Q01970; Purified PLC-beta3, fluorogenic substrate; inhibition, % at 12.2 µM; hit rate 0.18% among 370,000; AID 720704, 2013; in the data active means inhibition above about 11%
TbMetRS inhib – T. brucei MetRS inhibitors, primary screen, biochemical, luminescence; purified T. brucei MetRS, ATP depletion, Kinase-Glo luminescence; hit rate 0.4% among 360,000; inhibition, % at 11.9 µM; methionyl-tRNA synthetase (Trypanosoma brucei brucei);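 active means inhibition above a per-plate cutoff of the control wells' mean inhibition plus 3 SD, cut at about 5.5% in these data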
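Material – parasite MetRS enzyme · Medium – HEPES-MgCl2-KCl buffer plus DTT, spermine, BSA, pyrophosphatase · Reagent – ATP, methionine and E. coli bulk tRNA substrates · Times – 15 min enzyme-compound preincubation, 2 h reaction, 10 min detection, 25 °C · Measured by – luminescence of leftover ATP · Evaluation – percent inhibition relative to median high and low control wells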
sPLA2 confirm – human group III sPLA2 inhibitors, confirmation, biochemical, QFRET, triplicate; shares compounds with HGIII-sPLA2 inh; recombinant hGIII-sPLA2, BODIPY PC-A2 QFRET fluorescence; inhibition, % at 12.2 µM; hit rate 34% among 2,000; AID 743280, 2014;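 active means mean inhibition across triplicates above the hit cutoff set in the earlier primary screen, cut at about 19% in these data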
BODIPY interf – 535nm fluorescence optical interference, confirmation, artefact control for HGIII-sPLA2 inhibitor project, biochemical, QFRET; shares compounds with HGIII-sPLA2 inh; BODIPY FL product fluorescence interference; inhibition, % at 12.2 µM; hit rate 8.5% among 2,000;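 active means average inhibition above the solvent-only control mean plus 3 SD, cut at about 6% in these data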
535nm interf DR – 535nm fluorescence optical interference, dose response, artefact control for HGIII-sPLA2 inhibitor project, biochemical, QFRET; shares compounds with HGIII-sPLA2 inh; IC50, µM; 240 tested, under 10 active; BODIPY FL product fluorescence interference, cell-free;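 active means IC50 at or below 10 µM; inactive means IC50 above 10 µM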
Large screens that a line does not name were inactive (follow-up assays come after a bar, where shown). Hits are enriched below; roughly 1.9% of the tested compounds scored in any of these assays.

CCCNC(=O)CN(c1cccc(F)c1)S(C)(=O)=O	HGIII-sPLA2 inh 20 | sPLA2 confirm inactive | BODIPY interf inactive
CN1CCN(CC(=O)Nc2ccccc2C(F)(F)F)CC1	HGIII-sPLA2 inh 22 | sPLA2 confirm inactive | BODIPY interf inactive
O=C(NC1CCCCC1)c1ccc2ccccc2c1O	none
O=C(OC1CCCCC1)c1cc2ccccc2oc1=O	none
O=C(Nc1ccc(S(=O)(=O)N2CCOCC2)cc1)c1ccc(Cl)c([N+](=O)[O-])c1	none
Cc1cccc(NC(=O)NNC(=O)c2ccc3ccccc3c2O)c1	HGIII-sPLA2 inh 29 | sPLA2 confirm 30 | BODIPY interf inactive | 535nm interf DR inactive
CN(C)/N=C/c1c(O)ccc2ccccc12	none
C[C@H]1[C@@H](OC(=O)NCc2ccc(C(F)(F)F)cc2)CC[C@@]23CCCN2C(=O)CCC[C@@H]13	none (no result: TbMetRS inhib)
COc1ccc(-n2c(-c3ccc(Cl)cc3)c[nH]c2=S)cc1	HGIII-sPLA2 inh 22 | sPLA2 confirm 29 | BODIPY interf inactive
CC1CCCCC12NC(=O)N(CC(=O)Nc1ccc(Cl)c(S(=O)(=O)N3CCOCC3)c1)C2=O (stereo not given)	none
N#CC1(Nc2cccc(Br)c2)C(=O)Nc2ccccc21 (stereo not given)	HGIII-sPLA2 inh 22 | sPLA2 confirm inactive | BODIPY interf inactive
O=C(COC(=O)c1ccccc1)Nc1ncc([N+](=O)[O-])s1	none
Nc1[nH]n(-c2ccccc2)c(=O)c1N=Nc1ccccc1	HGIII-sPLA2 inh 23 | sPLA2 confirm 33 | BODIPY interf 6.3
COC(=O)C1=C(C)N(Cc2ccccc2C(F)(F)F)C(=NCc2ccc3c(c2)OCO3)NC1c1cccc(C(F)(F)F)c1 (stereo not given)	none (no result: TbMetRS inhib)
CC(=O)Nc1ccc(NC(=O)C(Cc2ccccc2)NC(=O)C2CCC(C)CC2)cc1 (stereo not given)	HGIII-sPLA2 inh 25 | sPLA2 confirm inactive | BODIPY interf inactive
Cn1c(Cc2cccs2)nnc1SCC(=O)Nc1ccc2cn[nH]c2c1	none (no result: TbMetRS inhib)
O=C(CSC(=S)N1CCCCC1)Nc1ncc2c(n1)CC(c1ccco1)CC2=O (stereo not given)	none
O=C(NNC(=S)NC(=O)c1ccccc1[N+](=O)[O-])c1ccccc1[N+](=O)[O-]	HGIII-sPLA2 inh 23 | sPLA2 confirm 24 | BODIPY interf inactive
C=CCNC(=O)CN(C(=O)c1csc2ccc(Cl)cc12)c1cccc(Br)c1	none (no result: TbMetRS inhib)
COC(=O)c1cc2c(c3c4cc(F)ccc4n(S(=O)(=O)c4cccc(C)c4)c13)C(=O)N(C)C2	none (no result: TbMetRS inhib)
O=C(NNC(=O)c1ccc2ccccc2c1O)NC1CCCCC1	HGIII-sPLA2 inh 26 | sPLA2 confirm inactive | BODIPY interf inactive
O=C(COc1ccc(Br)cc1)NNC(=S)NC(=O)c1ccccc1[N+](=O)[O-]	HGIII-sPLA2 inh 23 | sPLA2 confirm 43 | BODIPY interf inactive
COc1cccc(Nc2nc(C(N)CO)cs2)n1 (stereo not given)	HGIII-sPLA2 inh 21 | sPLA2 confirm inactive | BODIPY interf inactive
CC(C)c1cc(C(=O)NNC(=S)NCc2ccco2)c(O)c(C(C)C)c1	HGIII-sPLA2 inh 51 | sPLA2 confirm 57 | BODIPY interf inactive | 535nm interf DR inactive
CC(C)=CCC/C(C)=C/CN1CC(=O)N2[C@H](C[C@@]3(n4ccc5ccccc54)c4ccccc4N(S(=O)(=O)c4ccccc4)[C@@H]23)C1=O	none (no result: TbMetRS inhib)
CCOc1ccc(-n2nnnc2SCC(=O)Nc2ccc(NC(C)=O)cc2)cc1	none
O=C(NC(=S)Nc1ccc(N2CCCC2)cc1)c1ccccc1[N+](=O)[O-]	HGIII-sPLA2 inh 23 | sPLA2 confirm inactive | BODIPY interf inactive
O=C(NN=Cc1ccccc1Cl)C(=O)Nc1cccc(C(F)(F)F)c1	none (no result: TbMetRS inhib)
CN(C)CC(C)(C)CN=Cc1c(O)[nH]c2ccccc12	HGIII-sPLA2 inh 19 | sPLA2 confirm inactive | BODIPY interf inactive
O=C1NC(=S)N/C1=C\c1cccc([N+](=O)[O-])c1	HGIII-sPLA2 inh 20 | sPLA2 confirm inactive | BODIPY interf inactive
CN1CCN(C=NC2=NN(c3cccc(C(F)(F)F)c3)CC2)CC1	none
